# According to ChEMBL document CHEMBL1208669, “Synthesis of 2-(pyrimidin-2-yl)-1-phenyl-2,3,4,9-tetrahydro-1H-beta-carbolines as antileishmanial agents” (Eur J Med Chem, 2010):
# Calls of active or inactive are those of the source. The calls are words filed in the database; no cut-off is given here.
# Legend:
# MCF7 [1] = experiment: Cytotoxicity against human MCF7 cells up to 50 ug/ml by MTT assay; type: functional, cell-based
# KB [2] = experiment: Cytotoxicity against human KB cells up to 50 ug/ml by MTT assay; type: functional, cell-based
# Vero [3] = experiment: Cytotoxicity against african green monkey Vero cells up to 50 ug/ml by MTT assay; type: cell-based; details: chlorocebus sabaeus
# C-33-A [4] = experiment: Cytotoxicity against human C33A cells up to 50 ug/ml by MTT assay; type: functional, cell-based
# Leishmania donovani [5] = experiment: Antileishmanial activity against amastigote of Leishmania donovani MHOM/IN/80/Dd8 infected in mouse J774A1 cells at 0.25 to 10 ug/ml after 72 hrs by luciferase reporter gene assay; type: functional, organism-based; details: j774.a1
# Procedure, shortened: (§1)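 J774A.1 macrophages were seeded at 1.5 × 10⁴ cells/well in RPMI-1640 + 10% FCS, 37 °C, CO₂, for 24 h. They were then infected with stationary-phase luciferase-transfected Dd8 promastigotes (2.25 × 10⁵/well), which transform to amastigotes. Compounds (0.25–10 range) were added in fresh medium for 72 h. Medium was removed, PBS and Steady Glo added, and luminescence read. Inhibition vs untreated controls; IC50 by logit regression.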
# Leishmania donovani [6] = experiment: Antileishmanial activity against promastigotes of Leishmania donovani MHOM/IN/80/Dd8 after 72 hrs by luciferase reporter gene assay relative to control; type: functional
# Procedure, shortened: (§2)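 Dd8 promastigotes transfected with firefly luciferase were kept in medium 199 + 10% FCS with antibiotics under G418. Late-log cells were incubated 72 h with serial drug dilutions, with parallel DMSO dilutions as controls. An aliquot was mixed 1:1 with Steady Glo and luminescence read as RLU. % inhibition = (N − n) × 100/N versus untreated control RLU; tested as serial dilutions or single concentration.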
# DU-145 [7] = experiment: Cytotoxicity against human DU145 cells up to 50 ug/ml by MTT assay; type: functional, cell-based
# KB [8] = experiment: Cytotoxicity against human KB cells by MTT assay; type: functional, cell-based
# Leishmania donovani [9] = experiment: Antileishmanial activity against amastigote of Leishmania donovani MHOM/IN/80/Dd8 infected in mouse J774A1 cells after 72 hrs by luciferase reporter gene assay; type: functional, organism-based; details: MHOM/IN/80/Dd8, J774.A1, 72 h; procedure, shortened: as §1
# [10] = (§3) Selectivity index, ratio of CC50 for mouse J774A1 cells to IC50 for amastigote of Leishmania donovani MHOM/IN/80/Dd8; type: functional, J774.A1
# Procedure, shortened: (§4)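 Ratio of CC50 (J774A.1 MTT, 72 h) to IC50 against intracellular amastigotes in J774A.1 macrophages (luciferase read-out, 72 h).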
# DU-145 [11] = experiment: Cytotoxicity against human DU145 cells by MTT assay; type: functional, cell-based
# Vero [12] = experiment: Cytotoxicity against african green monkey Vero cells by MTT assay; type: cell-based; details: chlorocebus sabaeus
# MCF7 [13] = experiment: Cytotoxicity against human MCF7 cells by MTT assay; type: functional, cell-based
# [14] = Cytotoxicity against mouse J774A1 cells after 72 hrs by MTT assay; type: cell-based, J774.A1
# Procedure, shortened: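 J774A.1 cells were grown in RPMI + 10% FCS with gentamycin. Exponential cells (1 × 10⁴/well) were exposed to a range of drug concentrations (DMSO stocks diluted in complete medium) for 72 h at 37 °C in humidified CO₂/air. MTT was added, formazan dissolved in DMSO after 15 min shaking, and absorbance read at 544 nm. CC50 is the 50% viability reduction versus medium-only cells.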
# C-33-A [15] = experiment: Cytotoxicity against human C33A cells by MTT assay; type: functional, cell-based
# J774.A1 = experiment: as §3; type: functional; procedure, shortened: as §4
# Leishmania donovani [16] = experiment: Antileishmanial activity against promastigotes of Leishmania donovani MHOM/IN/80/Dd8 at 500 ug/ml after 72 hrs by luciferase reporter gene assay relative to control; type: functional, organism-based; procedure, shortened: as §2
# Leishmania donovani [17] = experiment: Antileishmanial activity against Leishmania donovani; type: functional, organism-based
IC50 (Leishmania donovani [5]),IC50 (Leishmania donovani [9]; read-out: IC50),IC50 (Leishmania donovani [9]),IC50 (Leishmania donovani [17]),Molecule,Activity (MCF7 [1]),Activity (KB [2]),Activity (Vero [3]),Activity (C-33-A [4]),inhibition (INH) (Leishmania donovani [6]),Activity (DU-145 [7]),IC50 (KB [8]),Ratio CC50/IC50 [10],IC50 (DU-145 [11]),IC50 (Vero [12]),IC50 (MCF7 [13]),CC50 at 72 h ([14]; read-out: CC50),IC50 (C-33-A [15]),Ratio CC50/IC50 (J774.A1),inhibition (Leishmania donovani [16]),CC50 at 72 h [14]
Not Active,,,,COc1cc(OC)cc(C2c3[nH]c4ccccc4c3CCN2c2nc(Cl)cc(Cl)n2)c1 (racemic),inactive,inactive,Non-toxic,inactive,90.57%,inactive,,,,,,,,,,
,7.79 µg/mL,,,Clc1cc(Cl)nc(N2CCc3c([nH]c4ccccc34)C2c2cccc(Br)c2)n1 (racemic),,,,,79.65%,,15.6 µg/mL,1.81,15.8 µg/mL,24.3 µg/mL,23.4 µg/mL,14 µg/mL,21.7 µg/mL,,,
Not Active,,,,COc1ccccc1C1c2[nH]c3ccccc3c2CCN1c1nc(Cl)cc(Cl)n1 (racemic),inactive,inactive,Non-toxic,inactive,38.79%,inactive,,,,,,,,,,
,1.93 µg/mL,,,COc1ccc(C2c3[nH]c4ccccc4c3CCN2c2nc(Cl)cc(Cl)n2)cc1OC (racemic),inactive,inactive,Non-toxic,inactive,93.06%,inactive,,15.43,,,,29.8 µg/mL,,,,
,1.74 µg/mL,,,CN1CCN(c2cc(N3CCN(C)CC3)nc(NCCc3c[nH]c4ccccc34)n2)CC1,,,,,100%,,33.4 µg/mL,10.55,21.3 µg/mL,29.7 µg/mL,35.2 µg/mL,18.4 µg/mL,26 µg/mL,,,
Not Active,,,,COc1ccc(C2c3[nH]c4ccccc4c3CCN2c2nc(N3CCOCC3)cc(N3CCOCC3)n2)cc1OC (racemic),inactive,inactive,Non-toxic,inactive,85.31%,inactive,,,,,,,,,,
,,,,sodiumstilbogluconate,,,,,,,,,,,,,,6.38,40%,
,,6 µg/mL,,Cc1ccc(C2c3[nH]c4ccccc4c3CCN2c2nc(Cl)cc(Cl)n2)cc1 (racemic),,,,,84.15%,,21.6 µg/mL,4.09,20.2 µg/mL,33.7 µg/mL,28 µg/mL,,24.9 µg/mL,,,24.6 µg/mL
Not Active,,,,COc1ccc(OC)c(C2c3[nH]c4ccccc4c3CCN2c2nc(Cl)cc(Cl)n2)c1 (racemic),inactive,inactive,Non-toxic,inactive,85.34%,inactive,,,,,,,,,,
,0.48 µg/mL,,,CCN1CCN(c2cc(N3CCN(CC)CC3)nc(N3CCc4c([nH]c5ccccc45)C3c3ccc4c(c3)OCO4)n2)CC1 (racemic),,,,,99.94%,,4.5 µg/mL,5.2,6.2 µg/mL,5.9 µg/mL,3.6 µg/mL,2.5 µg/mL,4.1 µg/mL,,,
Not Active,,,,Clc1cc(Cl)nc(N2CCc3c([nH]c4ccccc34)C2c2ccc(OCc3ccccc3)cc2)n1 (racemic),inactive,inactive,Non-toxic,inactive,36.85%,inactive,,,,,,,,,,
Not Active,,,,COc1cccc(C2c3[nH]c4ccccc4c3CCN2c2nc(Cl)cc(Cl)n2)c1 (racemic),inactive,inactive,Non-toxic,inactive,44.33%,inactive,,,,,,,,,,
,3.81 µg/mL,,,COc1cc(C2c3[nH]c4ccccc4c3CCN2c2nc(Cl)cc(Cl)n2)cc(OC)c1OC (racemic),inactive,inactive,Non-toxic,inactive,81.68%,inactive,,,,,,,,,,
,,,,N=C(N)c1ccc(OCCCCCOc2ccc(C(=N)N)cc2)cc1 [PENTAMIDINE],,,,,100%,,,,,,,25.1 µg/mL,,,,
Not Active,,,,Clc1cc(Cl)nc(N2CCc3c([nH]c4ccccc34)C2c2ccc3c(c2)OCO3)n1 (racemic),,,,,33.57%,,3.9 µg/mL,,8.9 µg/mL,8.2 µg/mL,4.3 µg/mL,,3.3 µg/mL,,,
,,4.46 µg/mL,,CCc1ccc(C2c3[nH]c4ccccc4c3CCN2c2nc(Cl)cc(Cl)n2)cc1 (racemic),,,,,60.24%,,22.8 µg/mL,6.87,23 µg/mL,37.8 µg/mL,32.4 µg/mL,,19.8 µg/mL,,,30.7 µg/mL
,,,> 0.3 µg/mL,C=CC1CN2CCc3c([nH]c4ccccc34)[C@@H]2C[C@@H]1[C@@H](C(=O)OC)[C@H]1NCCc2c1[nH]c1ccccc21 (stereo partly specified) [BUCHTIENINE],,,,,,,,,,,,,,,,
Not Active,,,,COc1ccc(C2c3[nH]c4ccccc4c3CCN2c2nc(Cl)cc(Cl)n2)c(OC)c1 (racemic),inactive,inactive,Non-toxic,inactive,54.14%,inactive,,,,,,,,,,
,3.57 µg/mL,,,COc1ccc(C2c3[nH]c4ccccc4c3CCN2c2nc(Cl)cc(Cl)n2)cc1 (racemic),,,,,81.68%,,4.5 µg/mL,,10.1 µg/mL,9.8 µg/mL,5.2 µg/mL,,4.2 µg/mL,,,
,4.48 µg/mL,,,COc1ccc(C2c3[nH]c4ccccc4c3CCN2c2nc(N3CCOCC3)cc(N3CCOCC3)n2)cc1 (racemic),,,,,97.25%,,5.1 µg/mL,15.1,4.5 µg/mL,7.8 µg/mL,3.9 µg/mL,67.7 µg/mL,2.5 µg/mL,,,
,7.34 µg/mL,,,Clc1cc(Cl)nc(NCCc2c[nH]c3ccccc23)n1,inactive,inactive,Non-toxic,inactive,99.78%,inactive,,2.8,,,,20.6 µg/mL,,,,
,3.05 µg/mL,,,c1ccc2c(CCNc3nc(N4CCOCC4)cc(N4CCOCC4)n3)c[nH]c2c1,,,Non-toxic,,99.72%,,,6.34,,,,19.4 µg/mL,,,,
,0.49 µg/mL,,,CN1CCN(c2cc(N3CCN(C)CC3)nc(N3CCc4c([nH]c5ccccc45)C3c3ccc4c(c3)OCO4)n2)CC1 (racemic),,,,,99.96%,,2 µg/mL,5.71,1.5 µg/mL,2.6 µg/mL,1.2 µg/mL,2.8 µg/mL,1.1 µg/mL,,,
